This is an account of results in ChEMBL document CHEMBL1135645, “Synthesis and evaluation of analogues of 5'-([(Z)-4-amino-2-butenyl]methylamino)-5'-deoxyadenosine as inhibitors of tumor cell growth, trypanosomal growth, and HIV-1 infectivity” (J Med Chem, 2002).

The test system of assay [1] is A121. The assay can be described thus: In vitro Anti Neoplastic Activity against Human ovarian carcinoma A121 Cell lines. In kind it is functional, cell-based. In a few lines: (§1)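 SRB growth assay. Cell lines were grown as monolayers in RPMI-1640 with 5% FCS, 5% NuSerum IV, 20 mM HEPES and 2 mM glutamine, and seeded at 400–1200 cells/well. They attached for 15–18 h before drug. Ten concentrations over 5 logs were tested, with final DMSO ≤0.25%. Exposure was 72 h at 37 °C. Cells were TCA-fixed, stained with sulforhodamine B and read at OD 570 nm. IC50 is 50% growth inhibition.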

Assay [2] has as its system MCF7. The assay can be described thus: In vitro Anti Neoplastic Activity against Adriamycin resistant Human Breast adenocarcinoma MCF7-Adr Cell lines. In kind it is functional, cell-based. The method in brief:
as §1

For assay [3], the system named is HT-29. The assay can be described thus: In vitro Anti Neoplastic Activity in Human Colon adenocarcinoma HT-29 Cell lines. It counts as functional, cell-based. In a few lines:
as §1

Assay [4] relates to Trypanosoma brucei brucei. Put plainly: In vitro anti trypanosomal activity against Trypanosomal 110 (EATRO)strain. It counts as functional, organism-based.
The subject of assay [5] is Trypanosoma brucei rhodesiense. The assay can be described thus: In vitro anti trypanosomal activity against Trypanosomal 243 (KETRI)strain. It counts as functional, organism-based.
Assay [6] deals with L1210. The assay can be described thus: In vitro inhibition of AdoMetDC derived from L1210 Murine Leukemia Cells at a dose of 100 uM. It counts as functional. To be noted: Mus musculus.
Assay [7] has as its system L1210. The assay can be described thus: In vitro Anti Neoplastic Activity against L1210 murine leukemia Cell lines. It counts as functional, cell-based. To be noted: Mus musculus. In a few lines:
as §1

Assay [8] relates to A549. Put plainly: In vitro Anti Neoplastic Activity against Human non small cell lung carcinoma A549 Cell lines. It counts as functional, cell-based. The method in brief: as §1
Assay [9] concerns MCF7. Put plainly: In vitro Anti Neoplastic Activity against Human Breast adenocarcinoma MCF-7 Cell lines. In kind it is functional, cell-based. In a few lines: as §1
The subject of assay [10] is Trypanosoma brucei brucei. Put plainly: In vitro antitrypanosomal activity against Trypanosomal 110 (EATRO)strain at a dose of 100 uM. In kind it is functional.
In assay [11] the test system is HT-29. The assay can be described thus: In vitro Antineoplastic Activity in Human Colon adenocarcinoma HT-29 Cell lines. It counts as functional, cell-based. In a few lines:
as §1

Assay [12] relates to A549. Put plainly: In vitro Antineoplastic Activity against Human non small cell lung carcinoma A549 Cell lines. It counts as functional, cell-based.
Assay [13] deals with Trypanosoma brucei rhodesiense. Put plainly: In vitro antitrypanosomal activity against Trypanosomal 243 (KETRI)strain at a dose of 100 uM. It counts as functional.
In assay [14] the test system is A121. The assay can be described thus: In vitro Antineoplastic Activity against Human ovarian carcinoma A121 Cell lines. It counts as functional, cell-based.
The subject of assay [15] is A121. The assay can be described thus: In vitro anti Neoplastic Activity against Human ovarian carcinoma A121 Cell lines. In kind it is functional, cell-based. The method in brief: as §1
Assay [16] concerns MCF7. Put plainly: In vitro anti Neoplastic Activity against Human Breast adenocarcinoma MCF-7 Cell lines. In kind it is functional, cell-based. In a few lines:
as §1

For assay [17], the system named is L1210. Put plainly: In Vitro inhibition of L1210 Murine Leukemia Cells by the compound at a dose of 100 uM. It counts as functional. The conditions noted are these: Mus musculus.
Assay [18] relates to Trypanosoma brucei brucei. The assay can be described thus: In Vitro inhibition of Trypanosomal 110 (EATRO)strain by the compound at a dose of 100 uM. In kind it is functional.
Assay [19] concerns Trypanosoma brucei rhodesiense. Put plainly: In Vitro inhibition of Trypanosomal 243 (KETRI)strain by the compound at a dose of 100 uM. In kind it is functional.
The subject of assay [20] is HT-29. Put plainly: In vitro anti Neoplastic Activity in Human Colon adenocarcinoma HT-29 Cell lines. In kind it is functional, cell-based. The method in brief: as §1
Assay [21] concerns MCF7. The assay can be described thus: In vitro anti Neoplastic Activity against Adriamycin resistant Human Breast adenocarcinoma MCF7-Adr Cell lines. It counts as functional, cell-based. In a few lines: as §1
Assay [22] has as its system A549. The assay can be described thus: In vitro anti Neoplastic Activity against Human non small cell lung carcinoma A549 Cell lines. It counts as functional, cell-based. In a few lines: as §1

Structures are written as SMILES. A value given as a limit tells only on which side of the number the result lay.

For the compound `CN(C/C=C\CN)CC(CO)OC(CO)n1cnc2c(N)ncnc21` (stereo unspecified), the IC50 is 41 µM with A121 [1]; 78 µM in the assay with MCF7 [2]; 112 µM in the assay with HT-29 [3]; 16 µM in assay [4]; 15 µM in [5]; more than 600 µM in the assay on L1210 [7]. Besides, the figures for the IC50 with A549 [8] and in the assay with MCF7 [9] were more than 100 µM and 63 µM, respectively. The compound also showed an inhibition at 100 µM in the assay with L1210 [6] of 27%.
For the compound `CNC[C@H]1OC(n2cnc3c(N)ncnc32)[C@H](O)[C@@H]1O` (stereo partly specified), the inhibition at 100 µM amounted to 44% in assay [10] and 26% in assay [13]. The IC50 in the assay on MCF7 [2] was more than 100 µM; with HT-29 [11], more than 100 µM; with A549 [12] it was more than 100 µM; in the assay on L1210 [7] it was more than 600 µM; in the assay with MCF7 [9], more than 100 µM; in the assay on A121 [14], more than 100 µM.
Take `CN(Cc1ccc(CN)cc1)C[C@H]1OC(n2cnc3c(N)ncnc32)[C@H](O)[C@@H]1O` (stereo partly specified): the IC50 is more than 100 µM in the assay with A121 [15]; more than 100 µM in the assay with MCF7 [16]; more than 600 µM in the assay on L1210 [7]; more than 100 µM in the assay on HT-29 [20]; more than 100 µM in the assay on MCF7 [21]; more than 100 µM with A549 [22]. The figures for the inhibition at 100 µM (in the assay with L1210 [17]; in assay [18]; in [19]) were 21%, 21% and 23%, respectively.

For orientation: IC50 means the point on the concentration scale where inhibition reaches its midpoint. Read a low IC50 as greater potency in that assay. By inhibition is commonly meant the relative decrease from the control value, in per cent. Low values mean little suppression, high ones strong suppression.
